Laboratory results as given in ChEMBL document CHEMBL3616472, “Design, synthesis and structure-activity relationship studies of novel phenoxyacetamide-based free fatty acid receptor 1 agonists for the treatment of type 2 diabetes” (Bioorg Med Chem, 2015).
Active and inactive are the calls of the source. No cut-off for these calls is given here.

Legend:
[1] = biological target: T1, Free fatty acid receptor 1 (Homo sapiens, UniProt O14842); assay: Agonist activity at human FFA1 expressed in CHO cells assessed as induction of receptor activation by measuring Ca2+influx at 100 nM incubated for by FLIPR method; type: functional, cell-based
T1 sequence (O14842 whole entry): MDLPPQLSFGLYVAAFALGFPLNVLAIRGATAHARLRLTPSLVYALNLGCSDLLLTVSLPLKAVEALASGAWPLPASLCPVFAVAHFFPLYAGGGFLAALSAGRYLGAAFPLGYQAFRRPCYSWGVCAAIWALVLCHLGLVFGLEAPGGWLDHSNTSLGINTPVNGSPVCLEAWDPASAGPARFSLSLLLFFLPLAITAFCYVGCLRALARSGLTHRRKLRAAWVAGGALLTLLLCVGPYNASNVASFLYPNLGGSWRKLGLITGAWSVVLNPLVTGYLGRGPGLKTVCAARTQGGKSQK
Summary of the method: (§1)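 CHO cells stably expressing human FFA1 (NM_005303), seeded 15 K cells/well, grown 16 h at 37 °C in 5% CO2. Compounds added and Ca2+ flux read on FLIPR Tetra. Activity expressed as (A−B)/(C−B)×100, with C from 10 µM γ-linolenic acid and B from vehicle. Single-concentration data are means of three independent experiments; EC50 values are means of three determinations.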

[2] = biological target: T1, Free fatty acid receptor 1; assay: Agonist activity at human FFA1 expressed in CHO cells assessed as induction of receptor activation by measuring Ca2+influx at 300 nM incubated for by FLIPR method; type: functional, cell-based
Summary of the method: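 CHO cells stably expressing human FFA1, seeded 15 K cells/well and grown 16 h at 37 °C. Response normalised as (A−B)/(C−B)×100 between vehicle (B) and 10 µM γ-linolenic acid (C).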

[3] = Lipophilicity, logD of the compound at pH 7.4 by shake flask method; type: physicochemical; details: buffer
Summary of the method: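 Shake-flask method with 1-octanol and buffer at pH 7.4, shaken at 700 rpm for 24 h, then left 1 h to separate. Octanol phase diluted ×10; both phases analysed by HPLC at 254 nm in duplicate. logD taken as the octanol/buffer peak-area ratio, corrected using two calibration points per compound per solvent. Three independent experiments.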

[4] = biological target: T1, Free fatty acid receptor 1; assay: Agonist activity at human FFA1 expressed in CHO cells assessed as induction of receptor activation by measuring Ca2+influx incubated for by FLIPR method; type: functional, cell-based; summary of the method: as §1
[5] = tested on: Mus musculus; assay: Hypoglycemic activity in normal ICR mouse assessed as reduction in blood glucose level at 20 to 80 mg/kg, po by OGTT method; type: functional, organism-based
Summary of the method: (§2)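 Male ICR mice, 10 weeks old, fasted 12 h and randomised into groups (n = 6). Single oral dose in 0.5% carboxymethyl cellulose (10 mL/kg) at 20, 50 or 80 mg/kg. Oral glucose load (3 g/kg, 30% solution) given 30 min later. Tail blood sampled at −30, 0, 15, 30, 45, 60 and 120 min; mean ± SEM, two-tailed Student's t-test against vehicle.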

[6] = tested on: Mus musculus; assay: Hypoglycemic activity in STZ-induced type-2 diabetic C57BL/6 mouse assessed as reduction in blood glucose level at 50 mg/kg, po by OGTT method; type: functional, organism-based
Summary of the method: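 Male C57BL/6 mice fed 45%-fat diet for 4 weeks, given STZ ip at 80 mg/kg, then fed high-fat diet for 4 more weeks. Mice with fasting glucose ≥11.1 mmol/L were used. After a 12 h fast (n = 6/group, with a normal-mouse control group), 50 mg/kg was given orally in 0.5% CMC, then 2 g/kg glucose orally 30 min later. Glucose read by test strip from −30 to 120 min; Student's t-test.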

[7] = tested on: Mus musculus; assay: Hypoglycemic activity in normal ICR mouse assessed as reduction in blood glucose level at 20 mg/kg, po by OGTT method; type: functional, organism-based; summary of the method: as §2

Activity [1] [%] | Activity [2] [%] | SMILES | other results
11.3 |  | O=C(O)COc1ccc(NC(=O)COc2cccc(C(F)(F)F)c2)cc1F | 
18.6 |  | Cc1ccc(C)c(OC(C)C(=O)Nc2ccc(OCC(=O)O)c(F)c2)c1 (stereo unspecified) | 
3.56 |  | CC(C)(Oc1ccccc1)C(=O)Nc1ccc(OCC(=O)O)c(F)c1 | 
17.6 | 36.3 | Cc1cccc(NC(=O)C(=O)Nc2ccc(OCC(=O)O)c(F)c2)c1 | 
3.56 |  | CCOc1ccc(OC(C)C(=O)Nc2ccc(OCC(=O)O)c(F)c2)cc1 (stereo unspecified) | 
43.3 |  | CC(C)c1cccc(OCC(=O)Nc2ccc(OCC(=O)O)c(F)c2)c1 | logD [3]: 0.15; EC50 [4]: 116 nM
5.73 |  | COc1ccc(OCC(=O)Nc2ccc(OCC(=O)O)c(F)c2)cc1 | 
14.6 |  | Cc1ccc(C(C)C)cc1OCC(=O)Nc1ccc(OCC(=O)O)c(F)c1 | logD [3]: 0.47
14.6 |  | CCc1ccc(OCC(=O)Nc2ccc(OCC(=O)O)c(F)c2)cc1 | 
7.65 |  | CC(C)(C)c1ccc(OCC(=O)Nc2ccc(OCC(=O)O)c(F)c2)cc1 | 
45.4 |  | Cc1cccc(OCC(=O)Nc2ccc(OCC(=O)O)c(F)c2)c1 | inhibition [5]: Dose-dependent effect; logD [3]: -0.99; EC50 [4]: 108 nM; inhibition [6]: Active
8.79 |  | CCOc1ccccc1OC(C)C(=O)Nc1ccc(OCC(=O)O)c(F)c1 (stereo unspecified) | 
13.3 | 33.7 | O=C(O)COc1ccc(NC(=O)C(=O)Nc2cccc(Cl)c2)cc1F | 
35.7 |  | CC(Oc1ccccc1)C(=O)Nc1ccc(OCC(=O)O)c(F)c1 (stereo unspecified) | logD [3]: -0.18; EC50 [4]: 135 nM
19.9 | 39.6 | O=C(O)COc1ccc(NC(=O)Cc2ccccc2)cc1F | 
19.4 |  | Cc1ccc(C(C)C)cc1OC(C)C(=O)Nc1ccc(OCC(=O)O)c(F)c1 (stereo unspecified) | 
40.2 |  | CC(C)(C)c1cccc(OCC(=O)Nc2ccc(OCC(=O)O)c(F)c2)c1 | logD [3]: 0.35; EC50 [4]: 122 nM
13.6 | 34.2 | O=C(O)COc1ccc(NC(=O)C2(C(=O)Nc3ccccc3)CC2)cc1F | 
31.7 |  | COc1cccc(OCC(=O)Nc2ccc(OCC(=O)O)c(F)c2)c1 | EC50 [4]: 148 nM

Activity [1] [%] | Activity [2] [%] | SMILES | other results
32.8 |  | CC(Oc1cccc(C(C)(C)C)c1)C(=O)Nc1ccc(OCC(=O)O)c(F)c1 (stereo unspecified) | logD [3]: 0.63; EC50 [4]: 140 nM
54.9 | 67.3 | Cc1cc(OCCCS(C)(=O)=O)cc(C)c1-c1cccc(COc2ccc(OCC(=O)O)c(F)c2)c1 | logD [3]: 2.31
35.1 |  | CC(Oc1ccccc1F)C(=O)Nc1ccc(OCC(=O)O)c(F)c1 (stereo unspecified) | logD [3]: 0.07; EC50 [4]: 136 nM
29.8 | 58.7 | O=C(O)COc1ccc(NC(=O)COc2ccccc2)cc1F | logD [3]: -1.25
6.45 |  | O=C(O)COc1ccc(NC(=O)COc2ccc(OC(F)(F)F)cc2)cc1F | 
12.7 |  | CC(Oc1cccc(C(F)(F)F)c1)C(=O)Nc1ccc(OCC(=O)O)c(F)c1 (stereo unspecified) | 
3.56 | 12.8 | O=C(O)COc1ccc(NC(=O)c2ccccc2)cc1F | 
36.8 |  | Cc1ccc(OC(C)C(=O)Nc2ccc(OCC(=O)O)c(F)c2)cc1C (stereo unspecified) | logD [3]: 0.33; EC50 [4]: 133 nM
8.47 | 23.7 | O=C(O)COc1ccc(NC(=O)Nc2ccccc2)cc1F | 
31.2 |  | Cc1ccc(OCC(=O)Nc2ccc(OCC(=O)O)c(F)c2)cc1 | EC50 [4]: 148 nM
9.78 | 26.5 | O=C(O)COc1ccc(NC(=O)C(=O)Nc2ccccc2)cc1F | 
11.3 | 29.9 | Cc1ccc(NC(=O)C(=O)Nc2ccc(OCC(=O)O)c(F)c2)cc1 | 
10.2 | 27.9 | O=C(O)COc1ccc(NC(=O)C(=O)Nc2ccccc2Cl)cc1F | 
11.8 |  | CC(C)c1ccc(OCC(=O)Nc2ccc(OCC(=O)O)c(F)c2)cc1 | 
20.8 |  | Cc1ccccc1OCC(=O)Nc1ccc(OCC(=O)O)c(F)c1 | 
25.7 |  | Cc1cc(C)cc(OC(C)C(=O)Nc2ccc(OCC(=O)O)c(F)c2)c1 (stereo unspecified) | 
6.78 | 19.9 | COc1ccccc1NC(=O)C(=O)Nc1ccc(OCC(=O)O)c(F)c1 | 
 |  | Cc1cc(OCCCS(C)(=O)=O)cc(C)c1-c1cccc(COc2ccc3c(c2)OC[C@H]3CC(=O)O)c1 | logD [3]: 2.43; inhibition [7]: Active
